From ChEMBL document CHEMBL1139474, “Cellular apoptosis and cytotoxicity of phenolic compounds: a quantitative structure-activity relationship study” (J Med Chem, 2005)

Assays:
L1210 [1] = test: Activity against caspase-mediated apoptosis in mouse L1210 cells at 0.1 mM; type: functional
L1210 [2] = test: Cytotoxicity against mouse L1210 cells; conditions: mouse, l1210
CCRF-CEM = test: Cytotoxicity against human CCRF-CEM cells
[3] = Cytotoxicity against human CEM/VLB cells
L1210 [4] = test: Activity against caspase-mediated apoptosis in mouse L1210 cells; type: functional
HL-60 = test: Cytotoxicity against human HL60 cells; type: cell-based
Method in brief: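 HL-60 cells grown at 37 °C in RPMI with L-glutamine and 10% FBS, then seeded at (2–5) × 10⁴ cells/mL, in duplicate, at eight or more concentrations. Compounds were diluted in unsupplemented RPMI and added 1:10. After 48 h of continuous exposure, CyQUANT GR nucleic-acid dye fluorescence was read (ex 485/em 530 nm). IC50 is the concentration giving 50% lower fluorescence than controls, taken from the dose-response curve.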

Row | Structure (SMILES) | Activity (L1210 [1]) | log(1/ID50) (L1210 [2]) | log(1/ID50) (L1210 [4]) | also measured
1 | Oc1ccccc1Cl [2-CHLOROPHENOL] | <15% | 3.22 |  | 
2 | OCc1ccccc1O [SALICYL ALCOHOL] | <15% | 2.7 |  | 
3 | CC(=O)Nc1ccc(O)cc1 [ACETAMINOPHEN] | <15% | 3.73 |  | 
4 | Oc1ccc(Cl)cc1 [PARACHLOROPHENOL] | <15% | 4.29 |  | log(1/ID50) (CCRF-CEM): 3.45; log(1/ID50) [3]: 3.89
5 | Cc1cc(Br)ccc1O |  | 3.46 |  | 
6 | Cc1cc(F)ccc1O |  | 3.09 |  | 
7 | Oc1cccc(Cl)c1 | <15% |  |  | 
8 | Oc1ccc(Br)cc1 | <15% |  |  | 
9 | CC(C)(C)c1ccc(O)cc1.Cl | <15% |  |  | 
10 | CN(C)c1cccc(O)c1 | <15% | 4.11 |  | 
11 | COc1ccccc1O [GUAIACOL] | <15% |  | 2.41 | 
12 | CC(C)Cc1ccccc1O | <15% | 3.9 |  | 
13 | C[C@]12CCc3c(ccc4cc(O)ccc34)[C@@H]1CCC2=O [EQUILENIN] |  |  |  | log(1/ID50) (HL-60): 3.9
14 | CCc1ccc(O)c(C(C)(C)C)c1 |  | 3.8 |  | 
15 | Oc1ccccc1C(F)(F)F | <15% | 3.22 |  | 
16 | N#Cc1ccccc1O | <15% | 3.3 |  | 
17 | CC(=O)c1ccc(O)c(C)c1 |  | 3.14 |  | 
18 | Oc1ccccc1O [CATECHOL] | <15% | 3.75 |  | 
19 | COc1cc(C=O)cc(OC)c1O [SYRINGALDEHYDE] |  | 3.1 | 2.9 | 
20 | N#Cc1cccc(O)c1 | <15% | 3.11 | 1.11 | 
21 | CCCCCCOc1ccc(O)cc1 | <15% | 5.5 |  | log(1/ID50) (CCRF-CEM): 5.34; log(1/ID50) [3]: 5.37
22 | CC(C)c1ccccc1O | <15% | 3.5 | 2.38 | 
23 | Cc1ccc(O)c(C)c1 |  | 3.04 |  | 
24 | Cc1cccc(C)c1O |  | 3.02 |  | 
25 | Cc1cccc(C(C)(C)C)c1O |  | 3.73 |  | 

Row | Structure (SMILES) | Activity (L1210 [1]) | log(1/ID50) (L1210 [2]) | log(1/ID50) (L1210 [4]) | also measured
26 | COc1cc(OC)c(O)c(OC)c1 |  |  | 2.2 | 
27 | CCCCCCCc1ccc(O)cc1 | <15% | 4.49 |  | 
28 | COc1cc(C(C)(C)C)c(O)c(C(C)(C)C)c1 |  | 3.71 | 2.87 | 
29 | CCCCc1ccc(O)cc1.Cl | <15% |  |  | log(1/ID50) (HL-60): 3.52
30 | Cc1cccc(O)c1 [METACRESOL] | <15% | 3.54 | 0.45 | 
31 | CCCCOc1ccc(O)cc1 | <15% | 5.2 | 0.14 | 
32 | COc1cc(NC(C)=O)cc(OC)c1O |  | 3.99 | 2.5 | 
33 | CC(=O)c1cc(C(C)(C)C)c(O)c(C(C)(C)C)c1 |  | 3.94 | 2.41 | 
34 | CC(C)(C)c1cc(C=O)cc(C(C)(C)C)c1O |  | 4.06 | 2.49 | 
35 | Oc1ccccc1Br | <15% | 3.44 |  | 
36 | CC(C)(c1ccc(O)cc1)c1ccc(O)cc1 [BISPHENOL A] | <15% |  |  | log(1/ID50) (CCRF-CEM): 4.18; log(1/ID50) [3]: 3.96
37 | CCc1ccccc1O | <15% |  | 2.11 | 
38 | N#Cc1ccc(O)cc1 [4-CYANOPHENOL] | <15% | 3.44 | 0.1 | 
39 | CCc1cc(C(C)(C)C)c(O)c(C(C)(C)C)c1 |  | 3.91 | 2.43 | 
40 | Oc1ccc(O)cc1 [HYDROQUINONE] | <15% | 4.59 |  | 
41 | Cc1ccc(O)c(N)c1 |  |  | 2.09 | 
42 | Cc1cc([N+](=O)[O-])ccc1O |  | 3.49 |  | 
43 | Cc1ccc(O)c(C(C)(C)C)c1 |  | 3.8 |  | 
44 | CCOc1ccccc1O [1-hydroxy-2-ethoxybenzene] | <15% | 3.25 |  | 
45 | CC(C)(C)c1cc([N+](=O)[O-])cc(C(C)(C)C)c1O |  | 4.9 | 2.49 | 
46 | Cc1cc(C)c(O)c(C)c1 |  | 3.2 |  | 
47 | CCCc1ccc(O)cc1 | <15% | 4.04 |  | log(1/ID50) (CCRF-CEM): 3.72; log(1/ID50) [3]: 3.73
48 | O=[N+]([O-])c1ccc(O)cc1 [P-NITROPHENOL] | <15% | 3.45 | 1 | log(1/ID50) (CCRF-CEM): 3.28; log(1/ID50) [3]: 3.36
49 | Nc1ccccc1O [QUESTIOMYCIN B] | <15% | 5.16 | 2.29 | 
50 | NC(=O)Nc1ccccc1O | <15% | 3.5 |  | 

Row | Structure (SMILES) | Activity (L1210 [1]) | log(1/ID50) (L1210 [2]) | log(1/ID50) (L1210 [4]) | also measured
51 | O=[N+]([O-])c1ccccc1O [NITROPHENOLATE] | <15% | 3.34 |  | 
52 | CC(C)(C)c1cc(C#N)cc(C(C)(C)C)c1O |  | 4.68 | 2.88 | 
53 | CCCCCCCCCc1ccc(O)cc1 [4-NONYLPHENOL] | <15% | 4.75 |  | 
54 | CC(C)c1cccc(C(C)C)c1O [PROPOFOL] |  | 3.25 |  | 
55 | CCCCc1ccc(O)cc1 | <15% | 4.33 |  | 
56 | CC(C)(C)c1cc(CO)cc(C(C)(C)C)c1O |  | 3.88 | 2.39 | 
57 | Oc1ccc(I)cc1 | <15% | 3.86 |  | log(1/ID50) (CCRF-CEM): 4.29; log(1/ID50) [3]: 3.86
58 | Nc1cccc(O)c1 [3-AMINOPHENOL] | <15% |  | 1.25 | 
59 | CSc1ccccc1O | <15% | 3.7 |  | 
60 | O=[N+]([O-])c1cccc(O)c1 [3-NITRO-PHENOL] | <15% | 3.48 | 0.79 | 
61 | COc1ccccc1O.Cl [GUAIACOL HYDROCHLORIDE] | <15% | 3.78 |  | 
62 | COCc1cc(C(C)(C)C)c(O)c(C(C)(C)C)c1 |  | 3.93 | 2.9 | 
63 | COc1cc(N)cc(OC)c1O |  | 5.52 | 3.1 | 
64 | Cc1ccccc1O [ORTHOCRESOL] | <15% | 3.52 | 1.87 | 
65 | CC(C)(C)c1cccc(O)c1 | <15% | 3.88 |  | 
66 | NS(=O)(=O)c1ccc(O)cc1 | <15% | 2.5 |  | log(1/ID50) (CCRF-CEM): 2.31; log(1/ID50) [3]: 2.11
67 | Oc1ccccc1F | <15% | 3.2 |  | 
68 | Cc1ccc(O)c(O)c1 |  | 5.03 |  | 
69 | NC(=O)c1ccc(O)cc1 | <15% | 2.48 |  | log(1/ID50) (CCRF-CEM): 2.23; log(1/ID50) [3]: 2.38
70 | CC(C)(C)c1cccc(C(C)(C)C)c1O |  | 3.85 | 1.9 | 
71 | Oc1cccc(F)c1 | <15% | 3.46 | 0.82 | 
72 | CC(C)(C)c1ccc(O)c(C(C)(C)C)c1 |  | 4.24 |  | 
73 | CC(C)(C)c1ccccc1O | <15% | 4 | 2.42 | 
74 | CC(=O)Oc1cc(C(C)(C)C)c(O)c(C(C)(C)C)c1 |  | 4.35 | 2.8 | 
75 | Cl.Nc1cccc(O)c1 [3-AMINOPHENOL HYDROCHLORIDE] | <15% | 4.11 |  | 

Row | Structure (SMILES) | Activity (L1210 [1]) | log(1/ID50) (L1210 [2]) | log(1/ID50) (L1210 [4]) | also measured
76 | Oc1cccc(Br)c1 | <15% | 3.82 | 1 | 
77 | Oc1ccccc1I | <15% | 3.95 | 2.38 | 
78 | COc1cccc(OC)c1O [SYRINGOL] |  | 3.86 | 2.7 | 
79 | COc1cc(/C=C/C=O)cc(OC)c1O |  | 4.25 | 2.6 | 
80 | Oc1cccc(O)c1 [RESORCINOL] | <15% | 3.46 | 0.79 | 
81 | CC(C)(C)c1cc(O)cc(C(C)(C)C)c1O |  | 4.16 | 2.5 | 
82 | C[C@]12CC[C@@H]3c4ccc(O)cc4CC[C@H]3[C@@H]1CC[C@@H]2O [ESTRADIOL] |  |  |  | log(1/ID50) (HL-60): 3.6
83 | CC/C(=C(/CC)c1ccc(O)cc1)c1ccc(O)cc1 [DIETHYLSTILBESTROL] |  |  |  | log(1/ID50) (HL-60): 4
84 | CC(=O)Nc1cccc(O)c1 [METACETAMOL] | <15% | 2.65 | 1.1 | 
85 | COc1cccc(O)c1 [1-hydroxy-3-methoxybenzene] | <15% | 3.71 | 1.31 | 
86 | COc1cc(C(C)=O)cc(OC)c1O [ACETOSYRINGONE] |  | 3.06 | 2.8 | 
87 | Oc1ccc(F)cc1 | <15% | 3.83 |  | 
88 | CC(C)(C)c1cc(C(C)(C)C)c(O)c(C(C)(C)C)c1 |  | 5.05 | 2.1 | 
89 | COc1cc(C)cc(OC)c1O |  | 2.89 | 2.4 | 
90 | CCCCCc1ccc(O)cc1 | <15% | 4.47 |  | 
91 | CC(C)(C)c1ccc(O)cc1 | <15% |  |  | 
92 | CCc1cccc(O)c1 | <15% | 3.71 |  | 
93 | O=Cc1ccc(O)cc1 [4-HYDROXYBENZALDEHYDE] | <15% | 3.08 |  | 
94 | CC(=O)c1ccc(O)cc1 [4-HYDROXYACETOPHENONE] | <15% |  | 0.03 | 
95 | Nc1cc([N+](=O)[O-])ccc1O [2-AMINO-4-NITROPHENOL] |  |  | 2.46 | 
96 | CCc1cccc(CC)c1O |  | 3.26 |  | 
97 | CCCc1ccccc1O | <15% | 3.49 | 2.16 | 
98 | COc1ccc(O)c(C)c1 |  | 3.39 |  | 
